According to ChEMBL document CHEMBL4330069, “Boosting the efficacy of anti-MRSA β-lactam antibiotics via an easily accessible, non-cytotoxic and orally bioavailable FtsZ inhibitor” (Eur J Med Chem, 2019):
Converted amounts (≈) assume the structure as drawn.

What was measured:
Format in all cases: functional
Staphylococcus aureus [1] = test: Synergistic antibacterial activity against multidrug-resistant Staphylococcus aureus isolate 200 in presence of cefuroxime by broth microdilution assay
Outline: (§1)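 Clinical MRSA isolate panel; compound and β-lactam tested alone and in combination by CLSI broth microdilution, compounds dissolved in DMSO, growth inhibition scored by eye, run in duplicate. FIC index = FIC(compound) + FIC(drug), each the MIC in combination divided by the MIC alone; an index ≤ 0.5 was called synergy.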

Staphylococcus aureus [2] = test: Synergistic antibacterial activity against multidrug-resistant Staphylococcus aureus isolate 256 in presence of meropenem by broth microdilution assay
Outline: (§2)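 CLSI broth microdilution on clinical MRSA isolates. MICs were measured for the β-lactam alone, the test agent alone and the two combined. Compounds were dissolved in DMSO, and growth inhibition was scored by eye. FIC index is the sum, over both agents, of MIC in combination divided by MIC alone. An FIC index ≤0.5 was taken as synergy.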

Staphylococcus aureus [3] = test: Synergistic antibacterial activity against multidrug-resistant Staphylococcus aureus isolate 200 in presence of cloxacillin by broth microdilution assay; outline: as §1
Staphylococcus aureus [4] = test: Synergistic antibacterial activity against multidrug-resistant Staphylococcus aureus isolate 3267 in presence of cefuroxime by broth microdilution assay; outline: as §2
Staphylococcus aureus [5] = test: Synergistic antibacterial activity against multidrug-resistant Staphylococcus aureus isolate 1449 in presence of cefuroxime by broth microdilution assay; outline: as §1
Staphylococcus aureus [6] = test: Synergistic antibacterial activity against multidrug-resistant Staphylococcus aureus isolate 2224 assessed as fractional Inhibitory concentration index in presence of meropenem by broth microdilution assay
Outline: (§3)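 CLSI broth microdilution run on clinical MRSA isolates with each β-lactam alone, the test agent alone, and the two combined; agents dissolved in DMSO. Growth inhibition was read by eye. FIC index = FIC(compound) + FIC(β-lactam), where each FIC is the MIC in combination divided by the MIC alone. An index ≤0.5 was taken as synergy.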

Staphylococcus aureus [7] = test: Synergistic antibacterial activity against multidrug-resistant Staphylococcus aureus isolate 1749 in presence of cloxacillin by broth microdilution assay; outline: as §1
Staphylococcus aureus [8] = test: Synergistic antibacterial activity against multidrug-resistant Staphylococcus aureus isolate 3589 assessed as fractional Inhibitory concentration index in presence of meropenem by broth microdilution assay
Staphylococcus aureus [9] = test: Synergistic antibacterial activity against multidrug-resistant Staphylococcus aureus isolate 85 assessed as fractional Inhibitory concentration index in presence of cefuroxime by broth microdilution assay
Staphylococcus aureus [10] = test: Synergistic antibacterial activity against multidrug-resistant Staphylococcus aureus isolate 3580 in presence of methicillin by broth microdilution assay
Staphylococcus aureus [11] = test: Synergistic antibacterial activity against multidrug-resistant Staphylococcus aureus isolate 85 in presence of cefuroxime by broth microdilution assay
Staphylococcus aureus [12] = test: Synergistic antibacterial activity against multidrug-resistant Staphylococcus aureus isolate 1449 in presence of methicillin by broth microdilution assay; outline: as §1
Staphylococcus aureus [13] = test: Synergistic antibacterial activity against multidrug-resistant Staphylococcus aureus isolate 256 in presence of cefuroxime by broth microdilution assay; outline: as §2
Staphylococcus aureus [14] = test: Synergistic antibacterial activity against multidrug-resistant Staphylococcus aureus isolate 200 assessed as fractional Inhibitory concentration index in presence of amoxicillin by broth microdilution assay; outline: as §3
Staphylococcus aureus [15] = test: Synergistic antibacterial activity against multidrug-resistant Staphylococcus aureus isolate 1136 assessed as fractional Inhibitory concentration index in presence of amoxicillin by broth microdilution assay; outline: as §3
Staphylococcus aureus [16] = test: Antibacterial activity against multidrug-resistant Staphylococcus aureus isolate 2224 by broth microdilution assay
Outline: (§4)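 Broth microdilution MIC per CLSI guidelines against clinical MRSA isolates, for β-lactams and test compound alone and in combination. Compounds were dissolved in DMSO. Growth was read by eye, in duplicate. FIC index = FIC(compound) + FIC(drug); synergy defined as FIC index ≤0.5.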

Staphylococcus aureus [17] = test: Synergistic antibacterial activity against multidrug-resistant Staphylococcus aureus isolate 2728 assessed as fractional Inhibitory concentration index in presence of cloxacillin by broth microdilution assay
Staphylococcus aureus [18] = test: Synergistic antibacterial activity against multidrug-resistant Staphylococcus aureus isolate 1402 in presence of cefuroxime by broth microdilution assay; outline: as §1
Staphylococcus aureus [19] = test: Synergistic antibacterial activity against multidrug-resistant Staphylococcus aureus isolate 774 assessed as fractional Inhibitory concentration index in presence of cloxacillin by broth microdilution assay
Staphylococcus aureus [20] = test: Synergistic antibacterial activity against multidrug-resistant Staphylococcus aureus isolate 254 in presence of amoxicillin by broth microdilution assay; outline: as §2
Staphylococcus aureus [21] = test: Synergistic antibacterial activity against multidrug-resistant Staphylococcus aureus isolate 2919 assessed as fractional Inhibitory concentration index in presence of amoxicillin by broth microdilution assay
Staphylococcus aureus [22] = test: Synergistic antibacterial activity against multidrug-resistant Staphylococcus aureus isolate 254 in presence of cloxacillin by broth microdilution assay; outline: as §2
Staphylococcus aureus [23] = test: Synergistic antibacterial activity against multidrug-resistant Staphylococcus aureus isolate 3411 in presence of cloxacillin by broth microdilution assay
Staphylococcus aureus [24] = test: Synergistic antibacterial activity against multidrug-resistant Staphylococcus aureus isolate 774 in presence of amoxicillin by broth microdilution assay
Staphylococcus aureus [25] = test: Synergistic antibacterial activity against multidrug-resistant Staphylococcus aureus isolate 1344 assessed as fractional Inhibitory concentration index in presence of methicillin by broth microdilution assay; outline: as §3
Staphylococcus aureus [26] = test: Synergistic antibacterial activity against multidrug-resistant Staphylococcus aureus isolate 2516 in presence of cloxacillin by broth microdilution assay; outline: as §2
Staphylococcus aureus [27] = test: Synergistic antibacterial activity against multidrug-resistant Staphylococcus aureus isolate 1402 in presence of methicillin by broth microdilution assay; outline: as §1
Staphylococcus aureus [28] = test: Synergistic antibacterial activity against multidrug-resistant Staphylococcus aureus isolate 1344 assessed as fractional Inhibitory concentration index in presence of cefuroxime by broth microdilution assay; outline: as §3
Staphylococcus aureus [29] = test: Synergistic antibacterial activity against multidrug-resistant Staphylococcus aureus isolate 254 assessed as fractional Inhibitory concentration index in presence of amoxicillin by broth microdilution assay
Staphylococcus aureus [30] = test: Synergistic antibacterial activity against multidrug-resistant Staphylococcus aureus isolate 256 assessed as fractional Inhibitory concentration index in presence of cefuroxime by broth microdilution assay
Staphylococcus aureus [31] = test: Synergistic antibacterial activity against multidrug-resistant Staphylococcus aureus isolate 3580 in presence of amoxicillin by broth microdilution assay
Staphylococcus aureus [32] = test: Antibacterial activity against multidrug-resistant Staphylococcus aureus isolate 85 by broth microdilution assay; outline: as §4
Staphylococcus aureus [33] = test: Antibacterial activity against multidrug-resistant Staphylococcus aureus isolate 3332 by broth microdilution assay; outline: as §4
Staphylococcus aureus [34] = test: Antibacterial activity against multidrug-resistant Staphylococcus aureus isolate 1136 by broth microdilution assay; outline: as §4
Staphylococcus aureus [35] = test: Synergistic antibacterial activity against multidrug-resistant Staphylococcus aureus isolate 2901 in presence of meropenem by broth microdilution assay; outline: as §2
Staphylococcus aureus [36] = test: Synergistic antibacterial activity against multidrug-resistant Staphylococcus aureus isolate 3580 assessed as fractional Inhibitory concentration index in presence of cloxacillin by broth microdilution assay
Staphylococcus aureus [37] = test: Synergistic antibacterial activity against multidrug-resistant Staphylococcus aureus isolate 358 in presence of amoxicillin by broth microdilution assay
Staphylococcus aureus [38] = test: Antibacterial activity against multidrug-resistant Staphylococcus aureus isolate 1449 by broth microdilution assay; outline: as §4
Staphylococcus aureus [39] = test: Synergistic antibacterial activity against multidrug-resistant Staphylococcus aureus isolate 85 in presence of cloxacillin by broth microdilution assay
Staphylococcus aureus [40] = test: Antibacterial activity against multidrug-resistant Staphylococcus aureus isolate 3580 by broth microdilution assay; outline: as §4

`CCCCCCCCCNc1ccc(F)c(C(N)=O)c1F` showed an MIC (Staphylococcus aureus [1]) of 2 µg/mL, an MIC (Staphylococcus aureus [2]) of 8 µg/mL and an MIC (Staphylococcus aureus [3]) of 1 µg/mL. The MIC (Staphylococcus aureus [4]) was 2 µg/mL, the MIC (Staphylococcus aureus [5]) was 2 µg/mL and the “fractional inhibitory concentration index (FICI)” value (Staphylococcus aureus [6]) was 4. For the same compound, the MIC (Staphylococcus aureus [7]) was 0.5 µg/mL, the “fractional inhibitory concentration index (FICI)” value (Staphylococcus aureus [8]) was 1.5 and the “fractional inhibitory concentration index (FICI)” value (Staphylococcus aureus [9]) was 0.3. It also gave an MIC (Staphylococcus aureus [10]) of 2 µg/mL, an MIC (Staphylococcus aureus [11]) of 2 µg/mL and an MIC (Staphylococcus aureus [12]) of 2 µg/mL. For the same compound, the MIC (Staphylococcus aureus [13]) was 2 µg/mL, the “fractional inhibitory concentration index (FICI)” value (Staphylococcus aureus [14]) was 0 and the “fractional inhibitory concentration index (FICI)” value (Staphylococcus aureus [15]) was 1. For the same compound, the MIC (Staphylococcus aureus [16]) was 1020 µg/mL (≈ 3430 µM), the “fractional inhibitory concentration index (FICI)” value (Staphylococcus aureus [17]) was 1 and the MIC (Staphylococcus aureus [18]) was 2 µg/mL. For the same compound, the “fractional inhibitory concentration index (FICI)” value (Staphylococcus aureus [19]) was 0.5, the MIC (Staphylococcus aureus [20]) was 8 µg/mL and the “fractional inhibitory concentration index (FICI)” value (Staphylococcus aureus [21]) was 0.5. It also gave an MIC (Staphylococcus aureus [22]) of 2 µg/mL, an MIC (Staphylococcus aureus [23]) of 1 µg/mL and an MIC (Staphylococcus aureus [24]) of 8 µg/mL. The “fractional inhibitory concentration index (FICI)” value (Staphylococcus aureus [25]) was 0.3, the MIC (Staphylococcus aureus [26]) was 2 µg/mL and the MIC (Staphylococcus aureus [27]) was 2 µg/mL. The “fractional inhibitory concentration index (FICI)” value (Staphylococcus aureus [28]) was 0.3, the “fractional inhibitory concentration index (FICI)” value (Staphylococcus aureus [29]) was 0.6 and the “fractional inhibitory concentration index (FICI)” value (Staphylococcus aureus [30]) was 0. For the same compound, the MIC (Staphylococcus aureus [31]) was 8 µg/mL, the MIC (Staphylococcus aureus [32]) was 1020 µg/mL (≈ 3430 µM) and the MIC (Staphylococcus aureus [33]) was 16 µg/mL (≈ 53.6 µM). For the same compound, the MIC (Staphylococcus aureus [34]) was 16 µg/mL (≈ 53.6 µM), the MIC (Staphylococcus aureus [35]) was 4 µg/mL and the “fractional inhibitory concentration index (FICI)” value (Staphylococcus aureus [36]) was 0.5. It also gave an MIC (Staphylococcus aureus [37]) of 4 µg/mL, an MIC (Staphylococcus aureus [38]) of 4 µg/mL (≈ 13.4 µM) and an MIC (Staphylococcus aureus [39]) of 0.5 µg/mL. The MIC (Staphylococcus aureus [40]) was 32 µg/mL (≈ 107 µM).
